ChEMBL document CHEMBL3414544, “PAINS in the assay: chemical mechanisms of assay interference and promiscuous enzymatic inhibition observed during a sulfhydryl-scavenging HTS” (J Med Chem, 2015)
Activity calls are given as the source filed them. Unless noted, the calls are words filed in the database; no cut-off is given here.

Experiments:
[1] = biological target: Histone acetyltransferase GCN5 (Saccharomyces cerevisiae S288c) (UniProt Q03330); assay: Inhibition of yeast histone acetyltransferase Gcn5-Ada2-Ada3 complex using tetramer and [3H]-acetyl-CoA assessed as acetate incorporation […] by liquid scintillation counting in presence of 1 mM DTT
Sequence of Histone acetyltransferase GCN5 (Saccharomyces cerevisiae S288c) (Q03330 whole entry): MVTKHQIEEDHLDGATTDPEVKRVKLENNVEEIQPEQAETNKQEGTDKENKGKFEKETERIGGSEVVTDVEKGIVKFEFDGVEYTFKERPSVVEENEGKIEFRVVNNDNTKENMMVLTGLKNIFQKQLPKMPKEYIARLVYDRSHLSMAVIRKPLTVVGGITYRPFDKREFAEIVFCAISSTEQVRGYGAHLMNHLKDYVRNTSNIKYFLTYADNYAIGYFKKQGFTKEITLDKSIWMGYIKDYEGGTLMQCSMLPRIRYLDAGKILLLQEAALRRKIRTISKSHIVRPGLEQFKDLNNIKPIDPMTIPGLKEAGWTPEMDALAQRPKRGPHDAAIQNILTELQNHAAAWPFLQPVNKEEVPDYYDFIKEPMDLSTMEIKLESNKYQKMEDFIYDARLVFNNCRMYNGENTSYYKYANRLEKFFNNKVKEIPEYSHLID

[2] = Fluorescence quenching assessed as fluorescence signal reduction at 10 uM after 10 mins; assay type: physicochemical
Procedure, shortened: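 CPM (20 μM final) and CoA (5 μM final) reacted to completion in assay buffer (stable plateau, usually ~5 min); adduct solution added to wells preplated with compound; shaken 5 min, equilibrated 5 min at room temperature; fluorescence intensity read as percent signal reduction versus DMSO controls. Flagged as quencher at >20% signal reduction at 10 μM final compound.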

[3] = Chemical stability of the compound in HTS buffer assessed as GSH adduct formation measured as retention time after 15 mins by UPLC-MS analysis; assay type: physicochemical; conditions: 0.25 h
Procedure, shortened: (§1)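 Compound (typically 0.5 mM final) incubated in HTS buffer (pH 8.0) for 5, 15 or 30 min, then reduced glutathione added (2 equiv per 1 equiv compound); aliquots analysed by UPLC–MS (BEH C18 column, ELS and 254 nm traces) 5 min after GSH addition, and the same sample re-analysed 15 min later. HTS-like conditions but 5% DMSO, no detergent.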

[4] = biological target: T1, Histone acetyltransferase RTT109 (Saccharomyces cerevisiae (strain ATCC 204508 / S288c) (Baker's yeast)) (UniProt Q07794); assay: Inhibition of Vps75-stimulated recombinant Saccharomyces cerevisiae histone acetyltransferase Rtt109 assessed as H3K56 acetylated product at […] after 45 mins by Slot bolt inhibiton assay
T1 sequence (whole entry): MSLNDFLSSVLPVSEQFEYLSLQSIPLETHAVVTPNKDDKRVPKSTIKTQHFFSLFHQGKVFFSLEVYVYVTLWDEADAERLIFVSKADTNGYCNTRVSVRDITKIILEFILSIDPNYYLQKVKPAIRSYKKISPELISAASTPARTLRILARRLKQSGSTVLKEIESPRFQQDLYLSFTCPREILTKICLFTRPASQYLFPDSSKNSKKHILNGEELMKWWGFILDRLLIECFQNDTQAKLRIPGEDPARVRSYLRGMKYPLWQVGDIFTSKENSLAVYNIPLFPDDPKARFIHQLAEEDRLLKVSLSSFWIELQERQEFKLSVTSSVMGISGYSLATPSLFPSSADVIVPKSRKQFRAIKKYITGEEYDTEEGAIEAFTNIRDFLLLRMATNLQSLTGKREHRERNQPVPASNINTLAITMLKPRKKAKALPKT

[5] = Fluorescence quenching in HTS buffer with […] CoA assessed as fluorescence signal reduction at 10 uM after 10 mins; assay type: physicochemical
[6] = Fluorescence quenching in HTS buffer assessed as fluorescence signal reduction at 10 uM after 10 mins; assay type: physicochemical
[7] = biological target: T1, Histone acetyltransferase RTT109 (Saccharomyces cerevisiae (strain ATCC 204508 / S288c) (Baker's yeast)); assay: Inhibition of Vps75-stimulated recombinant Saccharomyces cerevisiae histone acetyltransferase Rtt109 using [3H]-acetyl-CoA assessed as acetate incorporation […] by liquid scintillation counting in presence of 1 mM DTT
[8] = biological target: T2, Histone acetyltransferase p300 (Homo sapiens, UniProt Q09472); assay: Inhibition of recombinant histone acetyltransferase p300 (unknown origin) using dH3-H4 tetramer and [3H]-acetyl-CoA assessed as acetate incorporation after 5 mins by liquid scintillation counting in presence of 1 mM DTT
T2 sequence (Q09472 whole entry): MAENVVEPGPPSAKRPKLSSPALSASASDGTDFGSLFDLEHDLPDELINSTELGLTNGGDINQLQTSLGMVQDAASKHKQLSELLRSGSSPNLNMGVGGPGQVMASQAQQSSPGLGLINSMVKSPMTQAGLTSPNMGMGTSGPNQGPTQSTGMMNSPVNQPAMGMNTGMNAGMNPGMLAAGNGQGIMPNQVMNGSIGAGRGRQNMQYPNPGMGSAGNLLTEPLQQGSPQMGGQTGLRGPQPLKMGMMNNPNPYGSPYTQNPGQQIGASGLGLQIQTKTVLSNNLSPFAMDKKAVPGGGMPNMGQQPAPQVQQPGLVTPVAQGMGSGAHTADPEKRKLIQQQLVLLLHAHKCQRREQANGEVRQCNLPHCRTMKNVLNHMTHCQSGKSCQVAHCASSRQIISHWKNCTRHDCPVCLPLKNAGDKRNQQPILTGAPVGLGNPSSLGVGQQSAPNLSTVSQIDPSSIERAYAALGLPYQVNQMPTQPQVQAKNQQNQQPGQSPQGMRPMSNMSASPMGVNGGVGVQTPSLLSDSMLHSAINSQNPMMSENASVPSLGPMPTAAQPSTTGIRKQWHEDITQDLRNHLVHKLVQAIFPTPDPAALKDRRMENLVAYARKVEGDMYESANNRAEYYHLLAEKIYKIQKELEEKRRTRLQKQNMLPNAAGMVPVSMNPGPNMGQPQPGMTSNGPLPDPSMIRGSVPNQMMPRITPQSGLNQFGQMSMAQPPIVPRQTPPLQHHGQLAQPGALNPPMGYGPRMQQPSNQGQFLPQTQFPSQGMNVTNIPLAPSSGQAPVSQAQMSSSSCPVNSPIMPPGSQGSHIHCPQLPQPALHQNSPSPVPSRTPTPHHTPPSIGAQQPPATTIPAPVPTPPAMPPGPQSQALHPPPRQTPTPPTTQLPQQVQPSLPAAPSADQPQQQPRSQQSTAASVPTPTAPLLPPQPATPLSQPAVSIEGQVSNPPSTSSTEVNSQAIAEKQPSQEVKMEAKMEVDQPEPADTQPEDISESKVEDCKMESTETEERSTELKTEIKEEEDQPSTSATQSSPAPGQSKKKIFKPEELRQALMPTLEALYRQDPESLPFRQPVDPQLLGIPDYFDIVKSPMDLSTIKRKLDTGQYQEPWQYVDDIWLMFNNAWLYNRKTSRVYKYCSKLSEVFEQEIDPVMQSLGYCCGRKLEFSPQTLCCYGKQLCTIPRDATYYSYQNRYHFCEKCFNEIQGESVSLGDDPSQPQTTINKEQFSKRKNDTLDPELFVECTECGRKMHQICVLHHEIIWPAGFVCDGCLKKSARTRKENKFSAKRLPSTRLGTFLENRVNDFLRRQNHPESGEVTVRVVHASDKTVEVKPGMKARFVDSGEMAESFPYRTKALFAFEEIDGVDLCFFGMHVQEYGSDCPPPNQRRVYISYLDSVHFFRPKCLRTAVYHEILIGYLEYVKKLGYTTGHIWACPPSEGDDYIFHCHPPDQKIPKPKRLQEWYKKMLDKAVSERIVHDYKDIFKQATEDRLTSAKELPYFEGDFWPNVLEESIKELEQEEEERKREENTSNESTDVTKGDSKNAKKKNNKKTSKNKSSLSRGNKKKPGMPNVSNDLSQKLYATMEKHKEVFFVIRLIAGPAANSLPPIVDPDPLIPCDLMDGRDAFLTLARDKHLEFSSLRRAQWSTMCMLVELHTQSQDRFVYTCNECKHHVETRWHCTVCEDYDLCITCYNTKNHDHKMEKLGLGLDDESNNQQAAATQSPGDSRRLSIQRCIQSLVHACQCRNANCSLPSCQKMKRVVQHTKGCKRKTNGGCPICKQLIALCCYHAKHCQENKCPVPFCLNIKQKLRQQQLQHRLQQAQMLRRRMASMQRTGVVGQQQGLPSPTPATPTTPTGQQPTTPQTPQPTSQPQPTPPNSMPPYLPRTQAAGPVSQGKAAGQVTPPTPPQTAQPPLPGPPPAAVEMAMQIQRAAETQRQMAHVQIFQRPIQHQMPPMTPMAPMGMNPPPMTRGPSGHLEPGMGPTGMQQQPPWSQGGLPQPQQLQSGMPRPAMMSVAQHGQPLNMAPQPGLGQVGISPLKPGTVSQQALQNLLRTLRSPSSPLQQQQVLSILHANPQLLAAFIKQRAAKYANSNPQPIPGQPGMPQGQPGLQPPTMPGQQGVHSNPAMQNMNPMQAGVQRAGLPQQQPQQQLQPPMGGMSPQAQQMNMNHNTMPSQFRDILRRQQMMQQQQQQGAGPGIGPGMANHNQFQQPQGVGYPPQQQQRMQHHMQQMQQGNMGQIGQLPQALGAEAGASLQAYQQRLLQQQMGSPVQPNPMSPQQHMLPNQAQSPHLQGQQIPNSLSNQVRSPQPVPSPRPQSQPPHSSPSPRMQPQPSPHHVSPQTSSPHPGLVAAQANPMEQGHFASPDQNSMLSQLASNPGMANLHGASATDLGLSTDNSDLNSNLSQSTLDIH

[9] = Fluorescence quenching in HTS buffer with 20 uM 7-diethylamino-3-(4'-maleimidyl-phenyl)-4-methylcoumarin assessed as fluorescence signal reduction at 10 uM after 10 mins; assay type: physicochemical
[10] = biological target: T2, Histone acetyltransferase p300; assay: Inhibition of recombinant histone acetyltransferase p300 (unknown origin) using dH3-H4 tetramer and [3H]-acetyl-CoA assessed as acetate incorporation […] by liquid scintillation counting
[11] = biological target: T1, Histone acetyltransferase RTT109 (Saccharomyces cerevisiae (strain ATCC 204508 / S288c) (Baker's yeast)); assay: Inhibition of Vps75-stimulated recombinant Saccharomyces cerevisiae histone acetyltransferase Rtt109 assessed as H3K27 acetylated product at […] after 45 mins by Slot bolt inhibiton assay
[12] = Chemical stability of the compound in HTS buffer assessed as GSH adduct formation measured as retention time after 5 mins by UPLC-MS analysis; assay type: physicochemical; procedure, shortened: as §1
[13] = biological target: Histone acetyltransferase GCN5 (Saccharomyces cerevisiae S288c, UniProt Q03330); assay: Inhibition of yeast histone acetyltransferase Gcn5-Ada2-Ada3 complex using tetramer and [3H]-acetyl-CoA assessed as acetate incorporation after 30 mins by liquid scintillation counting
Sequence of Histone acetyltransferase GCN5 (Q03330 whole entry): as the sequence (Q03330 whole entry) above

[14] = biological target: T3, Histone acetyltransferase RTT109 (Saccharomyces cerevisiae (strain ATCC 204508 / S288c) (Baker's yeast), UniProt Q07794); assay: Inhibition of Vps75-stimulated recombinant Saccharomyces cerevisiae histone acetyltransferase Rtt109 using [3H]-acetyl-CoA assessed as acetate incorporation after 30 mins by liquid scintillation counting
T3 sequence (Q07794 whole entry): T1 sequence (whole entry)

[15] = biological target: T3, Histone acetyltransferase RTT109; assay: Inhibition of Vps75-stimulated recombinant Saccharomyces cerevisiae histone acetyltransferase Rtt109 using Asf1-dH3-H4 as substrate assessed as coenzyme A production after 45 mins by CPM based HTS assay
Procedure, shortened: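 Recombinant Rtt109–Vps75 at 50 nM, with Asf1–dH3–H4 as substrate and acetyl-CoA as acetyl donor. Buffer contained freshly prepared 0.01% Triton X-100. The CoA product was detected by fluorescence of its CPM adduct. Plates had Z′ ≥0.5. IC50 came from a four-parameter variable-slope fit.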

[16] = Chemical stability of the compound in HTS buffer assessed as GSH adduct formation by UPLC-MS analysis; assay type: physicochemical; procedure, shortened: as §1
[17] = biological target: T4, Lupus La protein (Homo sapiens) (UniProt P05455); assay: Induction of thiol reactivity with La protein (unknown origin) using […] assessed as protein reactivity by ALARM NMR
T4 sequence (whole entry): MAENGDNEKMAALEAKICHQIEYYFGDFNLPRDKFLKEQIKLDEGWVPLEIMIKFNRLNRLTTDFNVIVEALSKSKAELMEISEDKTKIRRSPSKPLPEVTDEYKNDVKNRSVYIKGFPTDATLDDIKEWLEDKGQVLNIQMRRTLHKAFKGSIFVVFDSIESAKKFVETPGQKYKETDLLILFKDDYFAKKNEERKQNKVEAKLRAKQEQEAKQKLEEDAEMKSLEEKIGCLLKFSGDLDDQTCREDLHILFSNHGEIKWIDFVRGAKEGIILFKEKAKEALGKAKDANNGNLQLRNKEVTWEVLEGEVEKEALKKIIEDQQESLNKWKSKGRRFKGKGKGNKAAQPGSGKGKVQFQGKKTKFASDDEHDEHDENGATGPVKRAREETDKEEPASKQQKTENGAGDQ
Procedure, shortened: (§2)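 ALARM NMR with recombinant La antigen expressed in E. coli Rosetta, 15N-labelled and 13C-labelled at Leu/Ile δ-methyl and Val γ-methyl groups; protein pre-reduced with 20 mM DTT then dialysed DTT-free under N2.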

[18] = biological target: T4, Lupus La protein (Homo sapiens); assay: Induction of thiol reactivity with La protein (unknown origin) using […] assessed as protein reactivity by ALARM NMR in presence of 20 mM DTT; procedure, shortened: as §2

Row | SMILES | Activity [1] | Activity [2] | Retention_time [3] [min] | Activity [4] | Activity [5] | Activity [6] | Activity [7] | Activity [8] | Activity [9] | IC50 ([10]; read-out: IC50) [nM] | Activity [11] | Retention_time [12] [min] | IC50 ([13]; read-out: IC50) [nM] | IC50 ([14]; read-out: IC50) [nM] | IC50 [15] | further results
1 | O=S(=O)(Nc1cc(Sc2nnnn2-c2ccccc2)c(O)c2ccccc12)c1ccccc1 | Active | Not Active | 3.28 | Active | Not Active | Not Active | Active | Active | Not Active | 3100 | Active | 3.4 | – | – | – | –
2 | O=C(O)CSc1cc(NS(=O)(=O)c2ccc(Br)cc2)c2ccccc2c1O | Active | Not Active | – | – | Not Active | Not Active | – | Active | Active | 330 | – | – | 1200 | 130 | Not Active | –
3 | O=C(O)CSc1cc(NS(=O)(=O)c2ccc(C(=O)O)cc2)c2ccccc2c1O | Active | Not Active | 3.28 | – | Not Active | Not Active | – | Active | Active | 660 | – | 3.27 | 1300 | 150 | Not Active | –
4 | O=S(=O)(Nc1cc(Sc2nc[nH]n2)c(O)c2ccccc12)c1ccc2ccccc2c1 | – | Not Active | 3.28 | – | Not Active | Not Active | – | – | Not Active | 510 | – | 3.69 | 2500 | – | – | –
5 | CNc1nc(-c2ccccc2)[n+](-c2ccccc2)s1.[Cl-] | Active | Not Active | – | Active | Not Active | Not Active | Active | Active | Not Active | 1900 | Active | – | 7500 | – | – | Stability [16]: Unstable; Activity [17]: Active; Activity [18]: inactive
6 | O=[N+]([O-])c1c(Sc2nnnn2-c2ccccc2)cc(Cl)c2nonc12 | Active | Not Active | – | Active | Not Active | Not Active | Active | Active | Not Active | 1100 | Active | – | 1600 | 770 | – | IC50 ([15]; read-out: IC50): 2300 nM
7 | OC(Cn1cncn1)(Cn1cncn1)c1ccc(F)cc1F [FLUCONAZOLE] | inactive | – | – | – | – | – | inactive | inactive | – | – | – | – | – | – | Not Active | IC50 [13]: Not Active; IC50 [14]: Not Active; IC50 [10]: Not Active
8 | O=S(=O)(Nc1cc(Cl)c(O)c2ccccc12)c1ccc(Br)cc1 | Active | Not Active | 3.28 | Active | Not Active | Not Active | Active | Active | Not Active | 1800 | Active | 3.65 | 1200 | 1600 | – | IC50 ([15]; read-out: IC50): 2500 nM
9 | O=C(O)CCSc1cc(NS(=O)(=O)c2ccc(Br)cc2)c2ccccc2c1O | Active | Not Active | 3.28 | – | Not Active | Not Active | – | Active | Active | 1000 | – | 3.67 | 650 | 520 | Not Active | Activity [17]: Active; Activity [18]: inactive
10 | O=S(=O)(Nc1cc(Sc2ncn[nH]2)c(O)c2ccccc12)c1ccc2ccccc2c1 | Active | – | – | Active | – | – | Active | Active | – | – | Active | – | – | – | – | Activity [17]: Active; Activity [18]: inactive
11 | O=S(=O)(Nc1cc(Sc2nc[nH]n2)c(O)c2ccccc12)c1ccc(Br)cc1 | Active | Not Active | – | Active | Not Active | Not Active | Active | Active | Not Active | 1100 | Active | – | 5200 | – | – | –
12 | CCN(CC)c1ccc2c(C)c(-c3ccc(N4C(=O)C=CC4=O)cc3)c(=O)oc2c1 | Active | – | – | – | – | – | Active | Active | – | 260 | – | – | 1100 | 260 | – | –
13 | Cc1ccc(N2C(=O)CC(Sc3nncn3-c3ccccc3)C2=O)cc1 (configuration not stated) | Active | Not Active | – | Active | Not Active | Not Active | Active | Active | Not Active | 9800 | Active | – | 27000 | 8600 | – | IC50 ([15]; read-out: IC50): 11000 nM
